Measured values collected from several papers.
Each line is one published result; the experiments were not run side by side. Values after ≈ are worked out from the molar mass of the structure shown.
Organism: Candida albicans

`Cc1cc(N)c2ccccc2[n+]1CCCCCCCCCC[n+]1c(C)cc(N)c2ccccc21` gave an inhibition zone of 13 mm (microbial growth; disc diffusion; 50 µg/disc).
`C#CCCCCCCCCC=CCC(O)CC(O)CO` (stereo not shown) gave an IC50 of > 8 µg/mL (microbial growth; broth dilution; ATCC90028).
With `C[C@@H]1[C@H](O)[C@@H](C)/C=C/C=C/C=C/C=C/C=C/C=C/C=C/[C@H](O[C@@H]2O[C@H](C)[C@@H](O)[C@H](N)[C@@H]2O)C[C@@H]2O[C@](O)(C[C@@H](O)C[C@@H](O)[C@H](O)CC[C@@H](O)C[C@@H](O)CC(=O)O[C@H]1C)C[C@H](O)[C@H]2C(=O)O` the inhibition zone was 11 mm (microbial growth; disc diffusion; 35 µg/disc).
`O=C(Cc1cc(O)c(O)c(O)c1)NCCCCCCCC[P+](c1ccccc1)(c1ccccc1)c1ccccc1.[Br-]` has an MIC of > 32 µg/mL (microbial growth; broth dilution; ATCC90028; 24 h).
With `C[C@@H]1[C@H](O)[C@@H](C)/C=C/C=C/C=C/C=C/C=C/C=C/C=C/[C@H](O[C@@H]2O[C@H](C)[C@@H](O)[C@H](N)[C@@H]2O)C[C@@H]2O[C@](O)(C[C@@H](O)C[C@@H](O)[C@H](O)CC[C@@H](O)C[C@@H](O)CC(=O)O[C@H]1C)C[C@H](O)[C@H]2C(=O)O` the MFC was 1.25 µg/mL (≈ 1.35 µM) (microbial killing; ATCC90028).
`CCCCCCCOc1c(OC)cc(NC(C)CCCN)c2nc(C(C)(C)C)ccc12` (stereo not shown) gave an MFC of 10 µg/mL (≈ 23.3 µM) (microbial killing; ATCC90028).
The IC50 of `C#CCCCCCCCCCCCC(O)CC(O)CO` (stereo not shown) is reported as > 200 µg/mL (microbial growth; broth dilution; ATCC90028).
With `C[C@@H]1[C@H](O)[C@@H](C)/C=C/C=C/C=C/C=C/C=C/C=C/C=C/[C@H](O[C@@H]2O[C@H](C)[C@@H](O)[C@H](N)[C@@H]2O)C[C@@H]2O[C@](O)(C[C@@H](O)C[C@@H](O)[C@H](O)CC[C@@H](O)C[C@@H](O)CC(=O)O[C@H]1C)C[C@H](O)[C@H]2C(=O)O` the IC50 was 0.32 µg/mL (≈ 0.346 µM) (microbial growth; ATCC90028).
`O=C(O)c1cn(C2CC2)c2cc(N3CCNCC3)c(F)cc2c1=O` gave an MIC of 12.5 µM (microbial growth; broth dilution).
With `C[C@@H]1[C@H](O)[C@@H](C)/C=C/C=C/C=C/C=C/C=C/C=C/C=C/[C@H](O[C@@H]2O[C@H](C)[C@@H](O)[C@H](N)[C@@H]2O)C[C@@H]2O[C@](O)(C[C@@H](O)C[C@@H](O)[C@H](O)CC[C@@H](O)C[C@@H](O)CC(=O)O[C@H]1C)C[C@H](O)[C@H]2C(=O)O` the IC50 was 0.26 µg/mL (≈ 0.281 µM) (microbial growth; broth dilution; ATCC90028).
`C[C@@H]1[C@H](O)[C@@H](C)/C=C/C=C/C=C/C=C/C=C/C=C/C=C/[C@H](O[C@@H]2O[C@H](C)[C@@H](O)[C@H](N)[C@@H]2O)C[C@@H]2O[C@](O)(C[C@@H](O)C[C@@H](O)[C@H](O)CC[C@@H](O)C[C@@H](O)CC(=O)O[C@H]1C)C[C@H](O)[C@H]2C(=O)O` has an inhibition zone of 21 mm (microbial growth; 1000 µg/mL).
For `Clc1ccccc1C(c1ccccc1)(c1ccccc1)n1ccnc1`, the inhibition zone was 21 mm (microbial growth; disc diffusion; 100 µg/mL).
With `O=C(CCCCCCCCCC[P+](c1ccccc1)(c1ccccc1)c1ccccc1)Nc1ccc(O)c(O)c1.[Br-]` the MIC was 32 µg/mL (microbial growth; broth dilution; ATCC90028; 24 h).
